Screening results as filed in PubChem BioAssay.
ERp5 inh: ERp5 (human) disulfide isomerase inhibition | Q15084 | ERp5 insulin aggregation, absorbance 650 nm, 90 min | inhibition, % at 9.99 µM | 350,000 tested, 0.05% active | AID 651711;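 active = mean replicate inhibition above about 25%, with every replicate also reaching it, limit read from the data, passing the limit was not always enough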
Ecoli rRNA inh: inhibitors of bacterial rRNA selective over humanized ribosomes | E. coli WT GFP vs humanized-ribosome RFP mutants, fluorescence, 24 h; stronger effect = lower value; DMSO median 0, no signal -100 | GFP signal change (wild-type ribosome), % (no concentration beside the values) | 350,000 tested, 1.6% active | AID 720706;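 active = significant combined selectivity score with lowered wild-type GFP, culture density cut under 30%, mutant RFP and density less affected; inactive = any of these conditions unmet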
PvdQ inh: P. aeruginosa PvdQ acylase inhibition; purified PvdQ acylase, fluorescence plate reader; inhibition, % at 10 µM; 340,000 tested, 0.063% active; in the data active = inhibition above about 30%, passing the limit was not always enough
FN deposition inh: fibronectin deposition inhibition. AH1F fibroblasts, Alexa488-fibronectin deposition fluorescence, overnight. inhibition, % at 12.6 µM. 350,000 tested, 0.086% active;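 active = mean inhibition across replicates of 30% or more, regardless of how many single replicates reach that level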
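Measured by – fluorescence 485/525 nm · System – AH1F fibroblast monolayer, labelled fibronectin deposition · Amount – 10000 cells per well · Buffer or medium – serum-reduced DMEM (2% serum) · Doses – single dose, pinned · Also added – fluorescent fibronectin at 24 nM final · Schedule – 1 h cell attachment, overnight exposure to compound and label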
Env fusion inh: HIV envelope-mediated fusion inhibition; HeLa-JRFL Env/CEM21 cell fusion, luciferase; inhibition, % at 12.3 µM; 360,000 tested, 1.1% active;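 active = mean replicate inhibition score of at least 50 and every replicate individually at or above 50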
PDI turbidity: PDI (human) enzyme inhibition | P07237 | PDI insulin aggregation turbidity, A650, 90 min | inhibition, % at 10 µM | 350,000 tested, 0.052% active;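 active = mean inhibition across replicates of 30% or more, whatever share of single replicates reach that level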
Target sequence (P07237 whole entry, looked up): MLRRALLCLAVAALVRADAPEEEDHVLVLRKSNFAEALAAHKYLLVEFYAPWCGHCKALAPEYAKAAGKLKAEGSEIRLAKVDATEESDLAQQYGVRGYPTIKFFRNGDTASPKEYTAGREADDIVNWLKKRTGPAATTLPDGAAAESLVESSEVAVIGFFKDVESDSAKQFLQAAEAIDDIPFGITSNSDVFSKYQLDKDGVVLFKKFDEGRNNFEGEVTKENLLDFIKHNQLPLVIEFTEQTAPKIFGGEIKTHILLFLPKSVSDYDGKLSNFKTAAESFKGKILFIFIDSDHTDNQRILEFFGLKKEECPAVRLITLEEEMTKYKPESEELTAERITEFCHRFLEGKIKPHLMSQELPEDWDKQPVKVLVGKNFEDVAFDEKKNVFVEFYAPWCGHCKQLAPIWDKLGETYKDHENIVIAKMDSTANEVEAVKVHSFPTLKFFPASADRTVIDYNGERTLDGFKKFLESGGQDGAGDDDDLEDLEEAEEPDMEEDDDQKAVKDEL
Each line names hits and unclear results; the compound was inactive in the other large screens. This is a sample that favours compounds with a hit; in the whole collection about 2.2% have one here.

Cc1nn(Cc2ccc(Cl)cc2Cl)c(C)c1NC(=O)c1ccc(COc2cc(Cl)ccc2Cl)o1	none (no result: ERp5 inh, Ecoli rRNA inh, FN deposition inh, Env fusion inh)
Cn1nc(C(=O)NNc2c(F)c(F)cc(F)c2F)c2ccccc2c1=O	Ecoli rRNA inh -21
CCN(c1ccccc1)S(=O)(=O)c1ccc(OC)c(OC)c1	Ecoli rRNA inh -17.9 (no result: FN deposition inh, Env fusion inh)
C[C@@H]1CN([C@H](C)CO)C(=O)c2cc(NC(=O)Cc3ccccc3)ccc2O[C@H]1CN(C)CC1CC1	none (no result: PvdQ inh, FN deposition inh, Env fusion inh, PDI turbidity)
COc1ccc(CC(=O)Oc2ccc(C)cc2Br)cc1OC	Env fusion inh 61.3 (no result: FN deposition inh)
CCC/C(=C1/c2ccccc2C(=O)N1c1ccccc1)c1c(C)noc1C	Ecoli rRNA inh -25 (no result: PvdQ inh, PDI turbidity)
CC(=O)c1c(C)[nH]c(C(=O)OCC(=O)Nc2ccc(C)cc2[N+](=O)[O-])c1C	Env fusion inh 88 (no result: ERp5 inh, Ecoli rRNA inh)
c1ccc(CCc2nn3c(Cn4cnc5ccccc54)nnc3s2)cc1	Ecoli rRNA inh -24 (no result: FN deposition inh, Env fusion inh)
O=C(Nc1nc(-c2ccccc2)cs1)C1CCCN(S(=O)(=O)c2ccccc2)C1 (configuration not stated)	Env fusion inh 97 (no result: ERp5 inh, Ecoli rRNA inh)
Oc1cc(O)cc(C=Cc2ccc(O)c(O)c2)c1	Ecoli rRNA inh -29.2 (no result: PvdQ inh, PDI turbidity)
O=C(Cc1ccncc1)Nc1ccc2c(c1)[C@@H]1C[C@H](CC(=O)NC3CCCC3)O[C@@H](CO)[C@@H]1O2	none (no result: PvdQ inh, PDI turbidity)
CC(C)N(Cc1nc(-c2ccccc2)no1)C(=O)c1ccc2c(c1)OCO2	Ecoli rRNA inh -29 (no result: FN deposition inh, Env fusion inh)
CC(C)c1ccc(/C=C/C(=O)Nc2nc3ccc([N+](=O)[O-])cc3s2)cc1	none (no result: ERp5 inh, Ecoli rRNA inh, FN deposition inh)
Cc1cc(C)c(C#N)c(SCS(=O)Cc2ccc(Cl)cc2)n1 (configuration not stated)	Ecoli rRNA inh -44 (no result: FN deposition inh, Env fusion inh)
O=C(/C=C1\NC2(CCCC2)Cc2ccccc21)C(=O)N/N=C/c1ccc(O)c(O)c1	Ecoli rRNA inh -21
CCOC(=O)c1csc(NC(=O)c2cc(=O)c3ccccc3o2)n1	Ecoli rRNA inh -26
C(=Cc1nc2ccccc2o1)c1ccc2c(c1)OCO2	none (no result: PvdQ inh)
CC(C)N(Cc1nc(-c2ccc(Cl)cc2)no1)C(=O)CN(C)S(=O)(=O)c1ccc(Cl)cc1	none (no result: FN deposition inh, Env fusion inh)
CCOC(=O)CC(=O)CSc1nc2sc(C)cc2c(=O)n1Cc1ccco1	none (no result: ERp5 inh, Ecoli rRNA inh, FN deposition inh, Env fusion inh)
COc1ccc(CN2CC3(CCN(C(=O)C4CCC4)CC3)c3c(n(C)c4cc(OC)ccc34)[C@@H]2CO)cc1	none (no result: ERp5 inh, PvdQ inh, FN deposition inh, Env fusion inh, PDI turbidity)
Cc1ccc(S(=O)(=O)N2CC3(O)CN(C(=O)OC(C)C)N(C(=O)OC(C)C)CC3(OC(=O)NCC3CCCCC3)C2)cc1 (configuration not stated)	Env fusion inh 73 (no result: PvdQ inh)
C[C@@H]1CN([C@@H](C)CO)C(=O)c2cc(NC(=O)C3CCCCC3)ccc2O[C@@H](C)CCCCO[C@H]1CN(C)S(C)(=O)=O	none (no result: ERp5 inh, PvdQ inh, FN deposition inh, PDI turbidity)
Cc1noc(C)c1NC(=O)Nc1ccc2c(c1)C(=O)N([C@H](C)CO)C[C@H](C)[C@H](CN(C)S(=O)(=O)c1ccccc1)OCCCC[C@H](C)O2	none (no result: PvdQ inh, PDI turbidity)
CC(=O)Nc1ccc(S(=O)(=O)N(CC(=O)Nc2cc(C)on2)Cc2ccc(F)cc2)cc1	Ecoli rRNA inh -24
Cc1cccc(CSCC(=O)N2CCN(S(=O)(=O)c3ccccc3C#N)CC2)c1	Ecoli rRNA inh -16 (no result: PvdQ inh)
C[C@H](CO)N1C[C@H](C)[C@@H](CN(C)Cc2ccc3c(c2)OCO3)Oc2ccc(NS(=O)(=O)c3cccs3)cc2CC1=O	none (no result: PvdQ inh, FN deposition inh, PDI turbidity)
CCCC#Cc1ccc2c(c1)O[C@H](CN(C)S(=O)(=O)c1cccc(OC)c1)[C@@H](C)CN([C@@H](C)CO)S2(=O)=O	none (no result: ERp5 inh, PvdQ inh, PDI turbidity)
CNC(=S)NC1CC2CCCC(C1)N2Cc1ccccc1OC (configuration not stated)	Ecoli rRNA inh -16.6
COc1cc(/C=N/O)ccc1OCc1ccc(C(=O)O)cc1	Env fusion inh 113 (no result: ERp5 inh, Ecoli rRNA inh)
COc1ccc(C(=O)/C=C/c2ccccc2)c(O)c1	none (no result: Ecoli rRNA inh, FN deposition inh, Env fusion inh, PDI turbidity)
CC(C)(C)NC(=S)Nc1cccc(C(F)(F)F)c1	Ecoli rRNA inh -48
COCCNC(=O)C[C@H]1C[C@@H]2c3cc(NC(=O)C4CCC4)ccc3O[C@@H]2[C@H](CO)O1	none (no result: PvdQ inh, FN deposition inh, PDI turbidity)
C[C@@H]1CN([C@@H](C)CO)C(=O)c2cc(C3=CCCCC3)cnc2O[C@@H]1CN(C)Cc1ccccn1	none (no result: PvdQ inh, PDI turbidity)
COc1ccccc1-c1cc2nc(NCCc3ccncc3)ccn2n1	Ecoli rRNA inh -17 (no result: PvdQ inh, FN deposition inh)
Cc1ccc(S(=O)(=O)N2C[C@@H]3CCCC[C@@H]3[C@@H](C)[C@H]2c2cn(Cc3ccccc3)c3ncccc23)cc1	Env fusion inh 70 (no result: FN deposition inh)
Cc1noc(C)c1S(=O)(=O)N(C)C[C@H]1OCCCC[C@@H](C)Oc2ccc(NC(=O)NC(C)C)cc2C(=O)N([C@@H](C)CO)C[C@@H]1C	none (no result: PvdQ inh, PDI turbidity)
C=C1CCN([C@H](C(=O)Nc2ccc(OC)cc2)C(C)C)S(=O)(=O)c2ccccc21	none
Cc1ccc(S(=O)(=O)Nc2ccc3c(c2)C(=O)N([C@H](C)CO)C[C@H](C)[C@H](CN(C)C(=O)NC2CCCCC2)OCCCC[C@H](C)O3)cc1	none (no result: PvdQ inh, FN deposition inh, PDI turbidity)
C=C1CCN([C@H](C(=O)OCc2ccc(C)cc2)C(C)C)S(=O)(=O)c2ccccc21	Env fusion inh 80
COC(=O)c1cc(C(=O)c2c(C)cc3ccccn23)cc([N+](=O)[O-])c1	Ecoli rRNA inh -22
O=C(C[C@H]1CC[C@@H](NC(=O)c2ccccn2)[C@@H](CO)O1)NCc1cc(F)cc(F)c1	none (no result: PvdQ inh, PDI turbidity)
C=CCn1c(SCC(=O)NC2CC2)nc2sc(CC)cc2c1=O	none
C[C@@H]1CC=CC[C@@H](c2cccc(Cl)c2)NC(=O)[C@@H](C)N(C)C(=O)c2ccccc2O1 (mixture of isomers)	none (no result: ERp5 inh, PvdQ inh, Env fusion inh, PDI turbidity)
CCN(CC)S(=O)(=O)c1ccc(NC(=O)C2CCCN(C(=O)c3ccc(Cl)cc3)C2)cc1 (configuration not stated)	Ecoli rRNA inh -23 (no result: Env fusion inh)
CCOc1nc(-c2ccccc2O)nc2ccccc12	none (no result: FN deposition inh, Env fusion inh)
C/C=C(\C)C(=O)NCCN1C2=NC[C@H](Cc3ccc(O)cc3)N2C[C@H]1Cc1ccc(O)cc1	PDI turbidity 44.7
COc1ccccc1NC(=O)CSc1nnnn1Cc1ccccc1	Ecoli rRNA inh -29 (no result: FN deposition inh, Env fusion inh)
C/C=C/c1ccc([C@H]2[C@@H](CO)N(CC3CCCC3)[C@H]2CNC(=O)NC(C)C)cc1	none (no result: ERp5 inh, PvdQ inh, FN deposition inh, Env fusion inh, PDI turbidity)
Cc1cc(C)c2c(=O)n3c(nc2c1)C(Cc1ccccc1)NC(=O)c1cccnc1-3 (configuration not stated)	none (no result: Ecoli rRNA inh, PvdQ inh)
CO[C@H]1CN(C)C(=O)c2cc(NS(C)(=O)=O)ccc2OC[C@H](C)N(CC2CC2)C[C@@H]1C	none (no result: PvdQ inh, Env fusion inh, PDI turbidity)
CN(C)/N=C/C=C1\CCC/C(=C\c2ccc(F)c(F)c2)C1=O	Ecoli rRNA inh -27
CC(C)Nc1ncnc2c1cnn2-c1ccccc1	none
